Laboratory results as given in ChEMBL document CHEMBL4513216, “Probing the Open Global Health Chemical Diversity Library for Multistage-Active Starting Points for Next-Generation Antimalarials” (ACS Infect Dis, 2020).

test: Toxicity liver stage against HepG2, at 10uM; type: cell-based; set-up: test concentration 10 uM, cell line HepG2-A16-CD81EGFP; conditions: human, HepG2-A16-CD81EGFP cells; read-out: INHIBITION
Outline: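 Uninfected HepG2-A16-CD81EGFP cells, 3 × 10^3 per well, 1536-well, plated on prespotted compound at 10 μM final, parasite-free screening media added to match infected plates; puromycin 10 μM positive, DMSO 0.5% negative; run in parallel with 48 h PbLuc assay at 37 °C, 5% CO2; viability by CellTiter-Glo luminescence, normalized to controls.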

First: COc1cccc(OC)c1C(=O)N1CCN(c2ccccc2F)CC1
Second: COc1ccccc1C(=O)N1CCC(Oc2ccc(C#N)cn2)CC1
The cytotoxicity at 10 µM of the first is lower: -5.22% for the first, 5.54% for the second.

First: Cc1cc(N2CCC(O)CC2)nc(C)n1
Second: Cc1nccc(N2CCC(=O)N(CC3CC3)C(C(C)C)C2)n1 (stereo unspecified)
The cytotoxicity at 10 µM of the first is lower: -74.7% for the first, -0.232% for the second.

First: Cc1cccc(CN2CCC3(CC2)COC(COCC2CC2)C3)n1 (stereo unspecified)
Second: CS(=O)(=O)NC1CC2(CCN(CC3CC3)CC2)Oc2ccccc21 (stereo unspecified)
The cytotoxicity at 10 µM of the first is lower: -108% for the first, -5.34% for the second.

Compared with CN(CC(N)=O)Cc1c(Cl)ccc2cccnc12, COc1ccc(C(C)N(C)Cc2c(C3CC3)[nH]c3ncccc23)cc1 (stereo unspecified) is lower in cytotoxicity at 10 µM: 4.53% for the first, -2.45% for the second.

Compared with CN(Cc1ccc(-n2cccn2)cc1)c1cc(N)nc(N)n1, CCCc1cc(NCc2ccc(CO)cc2)n2nccc2n1 is lower in cytotoxicity at 10 µM: 86.7% for the first, -14.1% for the second.

First: O=C(c1cnc2c(c1)CCC2)N1CCCC(CO)(CC2CC2)C1 (stereo unspecified)
Second: CCCC1(CO)CCCN(c2ncccc2F)C1 (stereo unspecified)
The cytotoxicity at 10 µM of the first is lower: -42.1% for the first, -6.83% for the second.

Compared with CS(=O)(=O)NC[C@]12COC[C@H]1CN(C(=O)c1ccoc1)C2, CS(=O)(=O)NCC1CCCN(C(=O)Nc2ccccc2F)C1 (stereo unspecified) is lower in cytotoxicity at 10 µM: 4.34% for the first, -145% for the second.

First: O=C(CSc1nncs1)N1CCN(Cc2ccc(Cl)s2)CC1
Second: CC(C)Cc1noc(CN2CCN(C(=O)c3cccs3)CC2)n1
The cytotoxicity at 10 µM of the first is higher: -4.14% for the first, -14.3% for the second.

First: Cc1nnc2ccc(N3CCN(Cc4nccn4C)CC3)nn12
Second: N#Cc1ccc(N2CCN(c3nccs3)CC2)nc1
The cytotoxicity at 10 µM of the first is lower: 13.3% for the first, 31% for the second.

Compared with O=C(CNc1ccc(OCC2CCOCC2)cc1)NCc1ccco1, O=C(Nc1ccccc1)C1CN(CC2CC2)CC12CCOCC2 (stereo unspecified) is lower in cytotoxicity at 10 µM: 3.43% for the first, -6.36% for the second.

Compared with COCCN1CCn2c(CN(C)C(C)C)cnc2C1, COCC(=O)NCc1cc(=O)n2c(n1)CN(Cc1nccs1)CCC2 is lower in cytotoxicity at 10 µM: -2.92% for the first, -107% for the second.

Compared with Cc1cc(C(=O)N2CCO[C@H]3[C@H](OCCN(C)C)CC[C@@H]32)c(C)[nH]1, O=C(C1CCOCC1)N1CCO[C@H]2[C@H](Oc3cccnc3)CC[C@@H]21 is lower in cytotoxicity at 10 µM: 7.07% for the first, 2.03% for the second.

Compared with CC(C)c1cc(NCC2(Cn3cccn3)CC2)n2nccc2n1, O=C1NCCN1CCNc1cc(-c2ccncc2)nc2ccnn12 is higher in cytotoxicity at 10 µM: -10.9% for the first, -4.76% for the second.

Compared with CCC(NC(=O)Cn1ccc(=O)n(C)c1=O)c1ccc(OC)cc1 (stereo unspecified), O=C(Cn1ccc(=O)[nH]c1=O)NCC1Cc2ccccc2O1 (stereo unspecified) is higher in cytotoxicity at 10 µM: 2.19% for the first, 3.74% for the second.

Going from CC(C)n1ccnc1C1CCCN(c2cncc(N(C)C)n2)C1 (stereo unspecified) to COc1cc(N2CCCC(c3nccn3CCN(C)C)C2)nc(N)n1 (stereo unspecified), the cytotoxicity at 10 µM falls from 10.1% to -9.6%.

Compared with COCCCNC(=O)c1ccn(-c2ccc3ccccn23)n1, CC(=O)N1N=C(c2ccccc2)OC1C(=O)NCCc1cccc(Cl)c1 (stereo unspecified) is higher in cytotoxicity at 10 µM: -0.987% for the first, 2.82% for the second.

First: COc1ccc(CNC(C)c2ccc(Cl)cc2)c(OC)c1OC (stereo unspecified)
Second: COc1ccc2c(=O)n(CC3CCCN(C)C3)ccc2c1OC (stereo unspecified)
The cytotoxicity at 10 µM of the first is higher: 7.74% for the first, -0.391% for the second.

First: COc1cc(C)c(C(C)NC(=O)NCCCn2cncn2)cc1OC (stereo unspecified)
Second: COc1ccc(Cl)cc1C(=O)NCc1cnn(C)c1C
The cytotoxicity at 10 µM of the first is lower: -16.2% for the first, 6.81% for the second.

Compared with CCCSCC(=O)N1C[C@@H](NC(C)=O)[C@H](c2ccc(OC)cc2)C1, COCCSCC(=O)NCc1ccc(N(C)C)cc1 is higher in cytotoxicity at 10 µM: 7.41% for the first, 19% for the second.

Compared with CN(Cc1nccn1C)C1CCCN(Cc2noc(C3CC3)n2)C1 (stereo unspecified), Cc1noc(CN(C)C2CCCN(Cc3noc(C4CC4)n3)C2)n1 (stereo unspecified) is higher in cytotoxicity at 10 µM: -3.54% for the first, -2.19% for the second.

Going from CCn1cnnc1CNC(=O)N(C)Cc1ccc(F)c(F)c1 to Cc1nncn1CCNC(=O)C(C)(C)c1cccc(F)c1, the cytotoxicity at 10 µM rises from -11.4% to 5.73%.

First: CC(C)C(=O)N1CCC12CCCN(C(=O)c1ccccc1)C2 (stereo unspecified)
Second: CN1CCN(C(=O)c2cccs2)Cc2ccccc21
The cytotoxicity at 10 µM of the first is higher: 6.8% for the first, -43.9% for the second.

Going from CS(=O)(=O)N1CCCC(Cc2cnc(Br)cn2)CC1 (stereo unspecified) to CNC(=O)c1ccc(OC2CCN(S(C)(=O)=O)CC2)c(Cl)c1, the cytotoxicity at 10 µM rises from -2.46% to 1.49%.

Compared with COCCOc1ccc(NC(=O)N(CCO)C2CC2)cn1, O=c1cc(CN(CCO)C2CC2)nc2ccc(Cl)cn12 is higher in cytotoxicity at 10 µM: -2.77% for the first, 14.7% for the second.

Going from O=C(C[S+]([O-])Cc1cccc(Cl)c1)NC1CCCC1 (stereo unspecified) to O=C(NC1CC1)[C@@H]1C[C@@H]2CCN(Cc3ccccc3)C[C@H]2O1, the cytotoxicity at 10 µM falls from 0.808% to -68%.

Compared with O=C(O)c1c[nH]c2cc(NS(=O)(=O)c3cccc(F)c3F)ccc12, O=C(Cn1cc(C(=O)O)ccc1=O)NCc1ccc(F)c(Cl)c1 is lower in cytotoxicity at 10 µM: 5.08% for the first, -5.88% for the second.

Compared with CCc1nnc(C2Cc3ccccc3CN2Cc2cc(C)no2)o1 (stereo unspecified), Cc1cc(CNC(=O)N2CCc3ccccc3C2CO)c(C)o1 (stereo unspecified) is higher in cytotoxicity at 10 µM: -7.4% for the first, 7.44% for the second.

Going from Cc1ccc(-c2cc(C(=O)N(C)Cc3noc4c3CCCC4)[nH]n2)o1 to Cc1nc(C2CCCN(C(=O)c3ccnc(N(C)C)c3)C2)no1 (stereo unspecified), the cytotoxicity at 10 µM rises from -11% to -4.77%.

First: CC(C)c1nc(C2CCCN2C(=O)c2cnc[nH]2)no1 (stereo unspecified)
Second: Cc1nc(C2CCCN2C(=O)CCn2cncn2)no1 (stereo unspecified)
The cytotoxicity at 10 µM of the first is higher: -6.49% for the first, -17.8% for the second.

Going from CCOC(=O)CN1C(=O)CN(S(C)(=O)=O)CCC(OC)c2ccccc21 (stereo unspecified) to CCS(=O)(=O)c1ccccc1N1CCC(N)CC1, the cytotoxicity at 10 µM rises from 1.5% to 3.03%.

Compared with CN(C)C[C@H]1OC[C@@H]2CCN(S(=O)(=O)c3cccs3)C[C@@H]21, Cc1ncc(CN(C)C2CCCN(c3cccnn3)C2)s1 (stereo unspecified) is lower in cytotoxicity at 10 µM: 3.04% for the first, 0.709% for the second.

Going from Cn1cccc1CN1CCC2(CC1)CCN(C(=O)c1cnccn1)CC2 to Cn1nc(C2CCN(C(=O)CN3CCCCC3)CC2)c2cccnc21, the cytotoxicity at 10 µM rises from -147% to -30.1%.

Going from Cc1cccnc1N1CCN(C(=O)CCc2ccccn2)CC1 to Cc1cnn(CCNCC(=O)N2CCN(c3ncccn3)CC2)c1, the cytotoxicity at 10 µM rises from -12.1% to -0.0264%.

Compared with CCOc1ccc(NC(C)=O)cc1S(=O)(=O)Nc1nnc(C)s1, CNS(=O)(=O)c1ccc(CNC(=O)Nc2ccccn2)s1 is higher in cytotoxicity at 10 µM: -17.6% for the first, -9.11% for the second.

First: Cc1nn(C)c(C)c1C1CCCN1Cc1nnc(C2CC2)n1C (stereo unspecified)
Second: Cc1nc(CN2CCCC2c2c(C)nn(C)c2Cl)oc1C (stereo unspecified)
The cytotoxicity at 10 µM of the first is higher: 1.76% for the first, -3.33% for the second.

Compared with COc1c(C2CCCN2C(=O)c2sccc2C#N)c(C)nn1C (stereo unspecified), COc1ccc(CC(=O)N2CCC(c3nncn3C)CC2)cc1F is lower in cytotoxicity at 10 µM: 3.33% for the first, 2.01% for the second.

Going from COCCc1noc(CNC(=O)C2CC(=O)N(C(C)(C)C)C2)n1 (stereo unspecified) to CCc1noc(CN(CC)C(=O)CC2C(=O)NCCN2CC=C(C)C)n1 (stereo unspecified), the cytotoxicity at 10 µM falls from 3.77% to 2.24%.

Going from CN(C(=O)c1ccco1)C1CCC(NC(=O)OC(C)(C)C)CC1 (stereo unspecified) to CCn1cc(NC(=O)C2CCN(CC(=O)NC(C)(C)CC)CC2)cn1, the cytotoxicity at 10 µM falls from 8.12% to -1.01%.

Compared with CCCNC(=O)c1nc2c(o1)CN(C(=O)CN(C)C)C2, COC(=O)NCC(=O)N(C)Cc1csc(C)n1 is higher in cytotoxicity at 10 µM: 0.0773% for the first, 2.33% for the second.

Going from c1ccc([C@@H]2CN(Cc3ccncc3)C[C@H]2c2cc[nH]n2)cc1 to NCCn1nc(C2CCN(Cc3ccccc3)C2)c2nccnc21 (stereo unspecified), the cytotoxicity at 10 µM rises from -0.189% to 0.975%.

Going from COCC(=O)N[C@H]1C[C@H]2C(=O)NC[C@@H](CCC(=O)NC3CC3)N2C1 to Cc1cc(CN2CCC(CNC(=O)CN3CCCCCC3)C2)[nH]n1 (stereo unspecified), the cytotoxicity at 10 µM falls from 10.7% to -131%.

Going from O=C1OCCC1N1CCN(c2ccc(O)cc2)CC1 (stereo unspecified) to O=C(CNC(=O)N1CCN(c2cccc(Cl)c2)CC1)Nc1ccccn1, the cytotoxicity at 10 µM rises from -1.29% to -0.74%.

First: CCC(C)N(Cc1cccnc1)Cc1cc2c(cc1Cl)OCO2 (stereo unspecified)
Second: CN(CCN1CCCCC1=O)Cc1cc2cc3c(cc2[nH]c1=O)OCO3
The cytotoxicity at 10 µM of the first is higher: 6.16% for the first, -6.21% for the second.

First: CC(C)c1nnc(NC(=O)Cc2csc(-c3nnc[nH]3)n2)s1
Second: CC(C)(NC(=O)c1cnc(-c2ccccc2F)s1)C(N)=O
The cytotoxicity at 10 µM of the first is lower: -47.2% for the first, 6.96% for the second.

Compared with CN(Cc1ccsc1)C(=O)c1cccc(S(=O)(=O)NCC2CCCO2)c1 (stereo unspecified), O=C(Cc1ccsc1)N1C[C@@H]2OCCN(CC3CCCO3)[C@@H]2C1 (stereo partly specified) is higher in cytotoxicity at 10 µM: -13.8% for the first, -4.42% for the second.

First: NC(=O)C1CCN(C(=O)CCn2ccc3cc(Br)ccc32)CC1
Second: Cn1c(C2CC2)nc2cc(NC(=O)C3CC=CC3)ccc21
The cytotoxicity at 10 µM of the first is lower: -6.44% for the first, 2.8% for the second.

Going from O=C(O)c1ccccc1-c1c(-c2ccccc2)ncn1CC1CCCO1 (stereo unspecified) to OCCNc1cc(-c2ccccc2)ncn1, the cytotoxicity at 10 µM falls from 2.84% to -7.94%.

Going from CCNC(=O)CCC(=O)NC1(c2cccc(C(F)(F)F)c2)CCC1 to N#CC1(NC(=O)c2ccc(-c3nc(C4CC4)n[nH]3)cc2)CCC1, the cytotoxicity at 10 µM rises from -39.8% to 0.614%.

Compared with CN(C)C(=O)[C@H]1C[C@H]2CN(CCc3ccccc3)C[C@@H]1O2, COCCO[C@@H]1CCN(Cc2csc(C)n2)[C@H]1Cc1ccccc1 is higher in cytotoxicity at 10 µM: -94.2% for the first, 5.98% for the second.

Compared with CCOC(=O)CN1C[C@@H]2OCCN(c3ncc(F)cn3)[C@@H]2C1, CCOc1ncnc2c1CCN(C(=O)c1ccncc1F)CC2 is lower in cytotoxicity at 10 µM: 20.2% for the first, -76.6% for the second.

First: Cn1cc2ncn(C3CCN(c4ccccc4F)CC3)c(=O)c2n1
Second: C[C@@H]1CN(Cc2cn(C)nc2-c2ccccc2F)C[C@H](C)O1
The cytotoxicity at 10 µM of the first is higher: 4.44% for the first, -1.43% for the second.

First: O=C(CSc1ccccc1)N1CCc2c(ncnc2N2CCOCC2)C1
Second: COc1ccccc1OC1(C(=O)O)CCN(c2nccnc2OC)CC1
The cytotoxicity at 10 µM of the first is lower: -7.15% for the first, -6.25% for the second.

Compared with O=C(NCc1cccs1)C1CN(C(=O)c2cccs2)CC12CCOCC2 (stereo unspecified), CC1CN(C(=O)c2ccc(=O)n(C)c2)c2ccccc2NC1=O (stereo unspecified) is higher in cytotoxicity at 10 µM: -11.5% for the first, -2.09% for the second.

First: CC(CC1CC1)NCCCN1CCCN(C)CC1 (stereo unspecified)
Second: COc1cc(N2CCCn3cnc(COC(C)C)c3C2)ncn1
The cytotoxicity at 10 µM of the first is higher: 31.7% for the first, -5.3% for the second.

First: COc1ncc(C2(O)CCN(Cc3c(F)cccc3F)CC2)c(OC)n1
Second: COCCNC(=O)C1(CCCc2cccnc2)CCCN1C (stereo unspecified)
The cytotoxicity at 10 µM of the first is lower: 5.29% for the first, 20.1% for the second.

Work on Cc1nnc(NCc2ccc(Cl)cc2)o1 yielded a cytotoxicity at 10 µM of 3.79%.
